Measurements published in PMC7887132 (Chemistry (Weinheim an der Bergstrasse, Germany), 2020).

Columns and labels:
[1] = test system: tyrosine kinases; conditions: previously synthesized and tested; no reference given; cited from earlier work
[2] = molecular target: c-Met (Homo sapiens, UniProt P08581); test: Anti-protein kinase activity, c-Met; type: biochemical; conditions: for IC50: read-out: Anti-protein kinase activity (IC50) c-Met; for percentage of inactivated c-Met: 1 μM of compound used as inhibitor
Method in brief: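 ELISA kinase-kit format, run in duplicate. Met positive-control enzyme (10 μL of 0.1 unit/μL) goes into wells on ice, with kinase assay buffer containing the test compound. Kinase reaction buffer starts the reaction, 60 min at 30 °C. After washing, HRP-conjugated detection antibody PY-39 is added for 60 min at room temperature, then substrate reagent for 5–15 min, then stop solution. Absorbance is read at 450/540 nm within 30 min.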

[3] = molecular target: EGFR WT (Homo sapiens, UniProt P00533); test: Anti-protein kinase activity, EGFR WT; type: biochemical; conditions: for IC50: read-out: Anti-protein kinase activity (IC50) EGFR WT
[4] = molecular target: EGFR L858R (Homo sapiens, UniProt P00533, L858R); test: Anti-protein kinase activity, EGFR L858R; type: biochemical; conditions: read-out: Anti-protein kinase activity (IC50) EGFR L858R
[5] = molecular target: EGFR T790M /L858R (Homo sapiens, UniProt P00533, L858R/T790M); test: Anti-protein kinase activity, EGFR T790M/L858R; type: biochemical; conditions: read-out: Anti-protein kinase activity (IC50) EGFR T790M /L858R
[6] = molecular target: Abl WT (Homo sapiens, UniProt P00519); test: Anti-protein kinase activity, Abl WT; type: biochemical; conditions: read-out: Anti-protein kinase activity (IC50) Abl WT
[7] = molecular target: Abl T315I (Homo sapiens, UniProt P00519, T315I); test: Anti-protein kinase activity, Abl T315I; type: biochemical; conditions: read-out: Anti-protein kinase activity (IC50) Abl T315I
[8] = molecular target: FLT1 (Homo sapiens, UniProt P17948); test: Anti-protein kinase activity, FLT1; type: biochemical; conditions: read-out: Anti-protein kinase activity (IC50) FLT1
[9] = Solubility in water; type: physicochemical

FLT1, sequence (P17948 27-1338): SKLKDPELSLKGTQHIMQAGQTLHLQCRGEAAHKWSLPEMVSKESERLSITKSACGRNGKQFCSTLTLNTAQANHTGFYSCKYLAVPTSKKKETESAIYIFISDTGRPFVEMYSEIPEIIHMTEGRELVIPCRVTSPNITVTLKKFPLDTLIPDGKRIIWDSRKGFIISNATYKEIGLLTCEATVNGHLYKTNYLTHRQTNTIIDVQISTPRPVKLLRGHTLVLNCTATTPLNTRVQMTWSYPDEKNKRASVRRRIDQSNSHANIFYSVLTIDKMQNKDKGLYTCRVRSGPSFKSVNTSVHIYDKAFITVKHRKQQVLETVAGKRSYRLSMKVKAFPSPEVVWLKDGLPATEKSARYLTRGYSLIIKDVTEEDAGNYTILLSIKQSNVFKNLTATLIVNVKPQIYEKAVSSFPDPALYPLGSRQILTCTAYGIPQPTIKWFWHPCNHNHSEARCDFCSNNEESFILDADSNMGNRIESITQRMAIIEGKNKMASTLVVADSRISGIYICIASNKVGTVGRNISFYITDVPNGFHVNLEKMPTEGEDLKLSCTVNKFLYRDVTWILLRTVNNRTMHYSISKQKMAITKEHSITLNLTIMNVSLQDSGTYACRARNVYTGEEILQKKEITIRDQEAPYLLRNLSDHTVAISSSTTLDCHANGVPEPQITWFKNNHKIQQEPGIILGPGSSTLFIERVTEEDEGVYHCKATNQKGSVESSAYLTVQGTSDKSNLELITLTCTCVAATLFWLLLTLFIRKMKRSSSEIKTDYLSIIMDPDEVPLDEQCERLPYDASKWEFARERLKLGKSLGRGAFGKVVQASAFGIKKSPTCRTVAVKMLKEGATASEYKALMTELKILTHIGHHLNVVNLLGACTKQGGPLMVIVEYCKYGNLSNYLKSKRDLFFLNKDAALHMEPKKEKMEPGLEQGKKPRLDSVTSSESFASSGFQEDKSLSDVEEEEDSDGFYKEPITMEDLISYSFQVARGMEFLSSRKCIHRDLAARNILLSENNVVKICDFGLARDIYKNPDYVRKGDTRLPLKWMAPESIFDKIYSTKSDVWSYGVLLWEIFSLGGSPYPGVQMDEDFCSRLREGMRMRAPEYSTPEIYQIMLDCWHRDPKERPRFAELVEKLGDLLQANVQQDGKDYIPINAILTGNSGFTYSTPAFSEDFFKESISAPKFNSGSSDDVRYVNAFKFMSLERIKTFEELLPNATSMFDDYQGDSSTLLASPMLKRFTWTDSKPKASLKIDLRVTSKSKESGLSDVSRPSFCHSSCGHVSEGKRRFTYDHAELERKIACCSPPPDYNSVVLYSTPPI
c-Met, sequence (P08581 25-1390): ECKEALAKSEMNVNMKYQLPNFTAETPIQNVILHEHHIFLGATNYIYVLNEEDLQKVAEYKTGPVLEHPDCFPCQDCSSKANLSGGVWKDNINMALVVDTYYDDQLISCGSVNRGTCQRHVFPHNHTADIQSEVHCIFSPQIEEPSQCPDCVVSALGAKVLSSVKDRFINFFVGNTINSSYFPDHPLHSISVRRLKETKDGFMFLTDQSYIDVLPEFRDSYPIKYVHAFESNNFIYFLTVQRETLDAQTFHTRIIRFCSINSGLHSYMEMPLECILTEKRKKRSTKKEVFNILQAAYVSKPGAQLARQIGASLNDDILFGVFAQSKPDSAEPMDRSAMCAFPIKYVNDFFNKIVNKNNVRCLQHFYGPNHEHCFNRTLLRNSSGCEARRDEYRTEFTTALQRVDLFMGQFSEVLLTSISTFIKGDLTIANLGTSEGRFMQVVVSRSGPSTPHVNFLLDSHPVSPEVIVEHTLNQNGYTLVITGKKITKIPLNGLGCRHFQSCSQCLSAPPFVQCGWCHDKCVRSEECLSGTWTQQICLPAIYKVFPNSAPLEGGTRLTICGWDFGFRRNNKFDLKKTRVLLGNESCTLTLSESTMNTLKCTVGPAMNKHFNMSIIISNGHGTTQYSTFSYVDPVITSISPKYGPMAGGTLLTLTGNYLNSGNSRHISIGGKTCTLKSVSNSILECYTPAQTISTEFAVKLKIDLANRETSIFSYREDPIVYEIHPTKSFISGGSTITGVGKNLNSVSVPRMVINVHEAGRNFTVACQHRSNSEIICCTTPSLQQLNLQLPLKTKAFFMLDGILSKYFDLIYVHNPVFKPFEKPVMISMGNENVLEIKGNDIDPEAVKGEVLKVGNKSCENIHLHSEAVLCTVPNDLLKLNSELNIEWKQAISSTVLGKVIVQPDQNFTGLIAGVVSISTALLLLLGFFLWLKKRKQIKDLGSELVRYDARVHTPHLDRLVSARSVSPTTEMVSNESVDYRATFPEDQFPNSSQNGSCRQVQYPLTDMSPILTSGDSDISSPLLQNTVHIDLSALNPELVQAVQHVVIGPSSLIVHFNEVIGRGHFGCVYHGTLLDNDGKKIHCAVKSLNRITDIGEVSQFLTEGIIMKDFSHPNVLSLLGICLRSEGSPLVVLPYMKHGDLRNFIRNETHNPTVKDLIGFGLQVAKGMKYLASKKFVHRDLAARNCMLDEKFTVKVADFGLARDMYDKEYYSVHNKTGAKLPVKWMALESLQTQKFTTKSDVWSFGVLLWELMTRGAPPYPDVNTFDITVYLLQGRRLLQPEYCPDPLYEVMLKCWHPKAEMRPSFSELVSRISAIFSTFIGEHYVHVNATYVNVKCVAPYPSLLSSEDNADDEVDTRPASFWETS

Compound | inhibitory activity as tyrosine kinases inhibitor [1] | IC50 [2] | IC50 [3] | IC50 [4] | IC50 [5] | IC50 [6] | IC50 [7] | IC50 [8] | solubility in water [9] | percentage of inactivated c-Met [2] | inhibition of EGFR WT (in words) [3] | percentage of inactivated EGFR WT ([3]; 1 μM of compound used as inhibitor) | anti-c-Met activity (in words) [2]
2,6-di(thiazol-4-yl)pyridinophane [compound 5] | didn’t show any inhibitory activity | – | – | – | – | – | – | – | – | – | – | – | –
2,15-Diaza-2,15-diheptanoyl[3.3](2,2’)(4,4’-bithiazolophane) [compound 3] | – | > 1000 nM | > 1000 nM | > 1000 nM | > 1000 nM | > 1000 nM | > 1000 nM | > 1000 nM | only slightly soluble in water | – | – | – | –
2,15-diaza-2,15-bis(tert-butoxycarbonyl)[3.3](2,2’)(4,4’-bithiazolophane) [compound 1] | – | 603 nM | > 1000 nM | > 1000 nM | > 1000 nM | > 1000 nM | > 1000 nM | > 1000 nM | only slightly soluble in water | 59% | partial inhibition | 44% | –
2,15-diaza[3.3](2,2’)(4,4’-bithiazolophanium) dichloride [compound 2] | – | > 1000 nM | > 1000 nM | > 1000 nM | > 1000 nM | > 1000 nM | > 1000 nM | > 1000 nM | almost freely soluble in water | 33% | – | – | showed anti-c-Met activity
CC(C)COC(=O)N1Cc2nc(cs2)-c2csc(n2)CN(C(=O)OCC(C)C)Cc2nc(cs2)-c2csc(n2)C1 [compound 4, 2,15-Bis(isobutoxycarbonyl)-2,15-diaza[3.3](2,2’)(4,4’-bithiazolophane)] | – | > 1000 nM | > 1000 nM | > 1000 nM | > 1000 nM | > 1000 nM | > 1000 nM | > 1000 nM | only slightly soluble in water | 5% | – | – | showed anti-c-Met activity
